Rows were chosen to be rich in hits. Some 1.5% of all compounds tested hit in one or more screens of this group.
Mdm2 ligase inh: blocks human Mdm2 ubiquitin ligase activity | Q00987 | cell-based MDM2 ubiquitination luciferase reporter, 2 h; 0 = plate control, 100 = twice control, blank-subtracted | signal enhancement, % at 5 µM | 210,000 tested, 0.11% active | AID 1230;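 active means signal enhancement of 30% or more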;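 further: luminescence tracks abundance of the self-degrading MDM2-luciferase fusion protein; higher signal means inhibition of MDM2 E3 ligase activity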
Target sequence (Q00987 whole entry, looked up, the tested form may be a part): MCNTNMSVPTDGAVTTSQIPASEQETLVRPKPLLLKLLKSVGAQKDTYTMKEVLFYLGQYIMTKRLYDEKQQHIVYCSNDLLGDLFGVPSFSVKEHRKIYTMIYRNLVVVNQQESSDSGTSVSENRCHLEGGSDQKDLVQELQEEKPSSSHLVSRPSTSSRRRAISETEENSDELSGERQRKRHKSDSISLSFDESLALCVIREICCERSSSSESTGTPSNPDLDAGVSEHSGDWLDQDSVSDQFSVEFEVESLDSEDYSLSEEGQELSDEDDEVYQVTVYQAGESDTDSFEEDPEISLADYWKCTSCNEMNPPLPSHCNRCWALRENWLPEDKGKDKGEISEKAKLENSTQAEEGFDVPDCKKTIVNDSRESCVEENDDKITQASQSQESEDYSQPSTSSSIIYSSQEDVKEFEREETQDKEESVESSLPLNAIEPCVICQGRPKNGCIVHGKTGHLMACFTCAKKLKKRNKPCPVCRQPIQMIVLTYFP
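Material: stable MDM2–luciferase fusion reporter cells / Quantity: 2000 cells/well / Dosing: single 5 µM compound dose, 0.2% final DMSO / Buffer or medium: DMEM / Schedule: 4 h cell settling then 2 h compound exposure, 37 °C / Detection: luminescence with SteadyLite reagent, 15 min at room temperature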
Pf gametocyte: inhibitors of late stage P. falciparum gametocyte viability; P. falciparum stage V gametocytes, ATP luminescence, 24 h; inhibition, % at 10.9 µM; 150,000 tested, 0.065% active; AID 743093;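 active means inhibition above the mean plus 3 SD of compounds within the control limits, set per campaign, cut at about 38% in these data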;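 further: 0% = DMSO wells and 100% = medium only without gametocytes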
Wee1 degr inh: blocks degradation of human Wee1 kinase; P30291; HeLa Luc-Wee1K328M stability, luciferase luminescence; 100% = proteasome inhibitor MG132 effect; reporter increase, % at 5 µM; 220,000 tested, 1.2% active;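 active means activation above the mean of all tested compounds plus 3 SD, set per screening run, cut at about 8.8% in these data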;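 further: cells exposed to compound for 20 h before luminescence read; 0% = DMSO alone and 100% = MG132 at 30 µM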
Hsp70 activator: transcriptional activators of Hsp70; 200,000 tested, 0.04% active; HeLa Hsp70 promoter luciferase reporter, luminescence; scaled: vehicle 0, proteasome-inhibitor control 100%; AID 1203; activation, % at 10 µM;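 active means activation above the mean across all tested compounds plus 3 SD, cutoff set per campaign, cut at about 5.5% in these data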;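 further: 100% = MG132 at 30 µM as the positive control and 0% = DMSO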
Calpain2 inh: calpain II (pig) inhibition; purified calpain II, fluorogenic peptide substrate, 30 min; inhibition, % at 16 µM; 220,000 tested, 0.37% active;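 active means inhibition above about 50%, limit read from the data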
An asterisk follows results filed as active; x = not tested or not shown.

SMILES | Mdm2 ligase inh | Pf gametocyte | Wee1 degr inh | Hsp70 activator | Calpain2 inh
O=C1OCC2OC(O)C(O)C(O)C2OC(=O)c2cc(O)c(O)c(O)c2-c2c(O)c(O)c3oc(=O)c4c(c(O)c(O)c5oc(=O)c2c3c54)-c2c1cc(O)c(O)c2O (stereo not given) | 3 | x | x | x | 39
Cc1ccc(Cl)cc1N(Cc1ccc(C(=O)NCc2cccnc2)cc1)S(=O)(=O)c1ccccc1 | -6 | -13 | -2 | 0 | 52*
CC(=O)c1ccc(NC(=O)C2CC(c3ccc(F)cc3)=NO2)cc1 (stereo not given) | -7 | x | 5 | 0 | 20
Cc1ccc(O)c(Cn2nnc3ccccc32)c1 | x | -11 | x | x | x
COc1ccc(/C=N/Nc2nncc3ccccc23)c(OC)c1 | -7 | 13 | 8.9* | 0 | 23
CCOC(=O)c1sc2nc(-c3cccnc3)ccc2c1N | 1 | -1 | 9.3* | 0 | -53
C[C@H](CO)N1C[C@H](C)[C@@H](CN(C)Cc2ccccc2)Oc2c(NC(=O)C3CC3)cccc2C1=O | x | -27 | x | x | x
COCCNc1nc2nonc2nc1N(C)Cc1cccc2cnccc12 | 48* | x | 3 | 0 | -19
Fc1ccc(NC(=S)Nc2cccnc2)c(F)c1F | -5 | 20 | 9.5* | 0 | 17
Cc1ccccc1CN1CCN(CC2CC2)CC1CCO (stereo not given) | x | 5 | x | x | x
CCCN(CCC)CCCNC(=O)CS(=O)Cc1nc(-c2ccc(OC)c(OC)c2)oc1C (stereo not given) | 17 | 9 | 0 | 0 | -4
O=C(NNC(=O)c1cc(OCC(F)(F)F)ccc1OCC(F)(F)F)c1cccc(C(F)(F)F)c1 | 6 | 6 | 0 | 0 | 92*
Nc1c(Cl)ncnc1N/N=C/c1ccccn1 | 19 | -1 | -2 | 0 | 35
COc1ccc(Br)cc1CNC(=O)CCN1C(=O)COc2ccccc21 | -7 | 15 | 11* | 0 | 0
Cc1ccc[n+](CC(=O)c2ccc(Br)cc2)c1C | x | -6 | x | x | x
Cc1cccc(NC(=O)C2CC3CCC2C3)c1C (stereo not given) | x | 3 | x | x | x
Cn1c(=O)n(CCc2ccccc2)c(=O)c2c1nc1n2CCCN1CCc1ccccc1 | 5 | 6 | 0 | 0 | 69*
Oc1cccc(-c2nc3ccc4ccccc4c3c3c2CCC3)c1 | 0 | x | 9.1* | 1 | -87
CCOC(=O)CN1N=C(/C=C/c2ccc(C(C)C)cc2)CCC1=O | -2 | -5 | -2 | 0 | 55*
CCC(CC)C(=O)Nc1cccc(C(=O)c2ccccc2)c1 | -7 | 7 | 9.4* | 0 | 3
COc1ccc([C@H]2CC(=O)C=C(c3cccc(CO)c3)C2)cc1 | x | 12 | x | x | x
Cc1cc(C)n(-c2c(C)[nH]c3ccccc23)n1 | 2 | 7 | -3 | 0 | -24
Cc1ccc(C(=O)Nc2nnc(-c3ccncc3)o2)cc1 | -22 | -25 | 2 | 0 | 18
COc1ccc(-n2c(=S)[nH]c3cc(C(=O)Nc4cccc(C)c4)ccc3c2=O)cc1 | x | -1 | 0 | 0 | 17
C=CCOC(=O)C1=C[C@@H](c2ccc(C(F)(F)F)cc2)C[C@@H](OCc2ccc(CO)cc2)O1 | x | 2 | x | x | x
SMILES | Mdm2 ligase inh | Pf gametocyte | Wee1 degr inh | Hsp70 activator | Calpain2 inh
CCN(CC)c1ccc(S(=O)(=O)N2CCOCC2)cc1NC(=O)CN1CCN(Cc2ccccc2)CC1 | x | -1 | 0 | x | -23
O=C(Nc1nc(-c2ccc(S(=O)(=O)N3CCOCC3)cc2)cs1)c1ccccc1 | -9 | 4 | -2 | 0 | -11
COc1ccc(CCNC(=O)COC(=O)c2cnc(C)cn2)cc1OC | 31* | x | 2 | 0 | -1
O=C(Nc1cccc([N+](=O)[O-])c1)c1cc2ccccc2cc1O | -23 | -19 | 10* | x | 1
COC(=O)c1ccccc1N=Nc1c(N)n[nH]c1N | -13 | 6 | -2 | x | 20
N#CC(C#N)=Cc1c[nH]c(=O)c(C#N)c1Nc1ccccc1 | x | -10 | x | x | x
COc1cccc(COc2nc3c(c(=O)n(C)c(=O)n3C)n2C)c1 | 4 | x | 0 | 1 | 76*
O=C(CCNc1ccccc1)c1cccc([N+](=O)[O-])c1 | -13 | 8 | -2 | 0 | 51*
CCc1ccc(C(=O)OCC(=O)c2c(N)n(CC(C)C)c(=O)n(C)c2=O)cc1 | -20 | 4 | 3 | 0 | 82*
O=C(Nc1ccc2c(c1)CCC2)c1ccc(Cl)nc1 | -4 | x | 2 | 0 | 25
CCOc1ccc(NC(=O)CSc2nnc(N)s2)c([N+](=O)[O-])c1 | -12 | x | 9.8* | 0 | -36
Cn1nnnc1SCC(=O)Nc1cccc(S(=O)(=O)N2CCCC2)c1 | -7 | -6 | 5 | 0 | -25
CN1C[C@@H]2[C@@H]3C(=O)N(Cc4ccccc4)C(=O)[C@@H]3[C@](Cc3ccccc3)(C1=O)N2C(=O)c1ccc(C(F)(F)F)cc1 | x | 16 | x | x | x
CCn1c(COc2ccccc2OC)nnc1SCC#N | 10 | -2 | 10* | 0 | -15
CC(=O)Oc1c(-c2ccc(Br)o2)oc2ccccc2c1=O | x | -15 | x | x | x
CC(C)(C)OC(=O)C[C@@H]1C/C=C\C[C@H](CC(=O)N(CCO)Cc2ccccc2)C(=O)N2CCC[C@H]2COC1=O | x | 3 | x | x | x
CCOC(=O)N1CCc2c(sc3c2c(=O)n(Cc2ccccc2)c(=O)n3CC(=O)NCCOC)C1 | -9 | 0 | 3 | 0 | 58*
Cc1noc(C)c1COc1ccc(C(=O)Nc2ccccc2)cc1 | -6 | 27 | -3 | 0 | -17
Cc1ncn(-c2ccc(C(=O)Oc3ccccc3)cn2)n1 | -1 | 8 | -2 | 0 | -11
O=C(NNC(=S)Nc1ccc(F)c(Cl)c1)c1ccccc1Br | -8 | 0 | 0 | 0 | -18
CC1CN(C(=O)/C=C/c2ccccc2Cl)CC(C)O1 (stereo not given) | x | 3 | x | x | x
CCOC(=O)CNC(=O)CSc1nnc(CCc2nc3ccccc3[nH]2)n1C | x | -8 | x | x | x
CNCC(O)CN(c1ccccc1)c1ccccc1 (stereo not given) | -3 | x | 9.7* | 0 | 23
CN(C)C(=O)COc1ccc2c3c(c(=O)oc2c1)CCCC3 | x | -20 | x | x | x
CCCc1ccc(Oc2cn[nH]c2-c2ccc(O)c(C)c2O)cc1 | -12 | x | -2 | 0 | 53*
CCOc1ccc(S(=O)(=O)Nc2ccc(O)c(Sc3ncn[nH]3)c2)cc1 | -4 | x | 29* | 0 | -5
O=C(O)CCNS(=O)(=O)c1ccc2c(c1)OCCCO2 | -29 | 5 | 9.8* | 0 | 8
O=S(=O)(/C=C/c1ccccc1)Nc1ccc(N2CCOCC2)cc1 | -1 | x | 10* | 0 | -7
Cc1noc(C)c1-c1csc(N2CCC(C(N)=O)CC2)n1 | x | -38 | x | x | x
